Published values gathered from unrelated publications.
HDAC2: Histone deacetylase 2 (HDAC2, Homo sapiens, UniProt Q92769)
HTR2A: 5-hydroxytryptamine receptor 2A (HTR2A, Homo sapiens, UniProt P28223)
PPO3: PPO3 (Agaricus bisporus, UniProt C7FF04)

O=C(NO)c1cncc(OS(=O)(=O)Oc2ccc(-n3ccnc3)cc2)c1  IC50 (HDAC2; enzyme activity; inhibitor; fluorescence): 1.37 µM
O=C(c1cc(C2CCNC2)[nH]n1)N1CCC(c2cccc(Cl)c2)C1 (stereo not drawn)  IC50 (HTR2A; calcium signal; antagonist): 19.3 µM
O=C(NO)c1cncc(OS(=O)(=O)Oc2ccc(C(F)(F)F)cc2)c1  IC50 (HDAC2; enzyme activity; inhibitor; fluorescence): 5.61 µM
CCc1c(C)nc(-c2ccc(Cl)s2)nc1Nc1ccc(CC(=O)O)cc1  IC50 (cGMP-specific 3',5'-cyclic phosphodiesterase (PDE5A, Homo sapiens, UniProt O76074); enzyme activity; inhibitor; FP): ~154 µM
CN(C)C(=O)c1cc2cnc(Nc3ccc(N4CCNCC4)cn3)nc2n1C1CCCC1  IC50 (3',5'-cyclic-AMP phosphodiesterase 4A (PDE4A, Homo sapiens, UniProt P27815); enzyme activity; inhibitor; TR-FRET): 0.25 µM
Nc1nc(-c2ccc(F)cc2)cc(-c2ccc(-c3cc(-c4ccc(F)cc4)nc(N)n3)cc2)n1  IC50 (PPO3; enzyme activity; inhibitor; absorbance): 46 µM
NCC1Cc2cc(F)ccc2N(C(=O)Cc2cc(F)ccc2Br)C1 (stereo not drawn)  IC50 (HTR2A; calcium signal; antagonist): 1.16 µM
Nc1nc(-c2ccc(Br)cc2)cc(-c2ccc(-c3cc(-c4ccc(Br)cc4)nc(N)n3)cc2)n1  IC50 (PPO3; enzyme activity; inhibitor; absorbance): 40.9 µM
C=CC(=O)N1CCCN(C(=O)c2cc(Sc3cnc(NC(=O)C4CC4)s3)c(C)cc2OC)C[C@H]1C  IC50 (Tyrosine-protein kinase TXK (TXK, Homo sapiens, UniProt P42681); enzyme activity; inhibitor): 0.261 µM
O=C1CC[C@H](N2Cc3cc(N4CCN(CC5CCN(c6ccc([C@@H]7c8ccc(O)cc8CC[C@@H]7c7ccccc7)cc6)CC5)CC4)ccc3C2=O)C(=O)N1  IC50 (Kappa-type opioid receptor (OPRK1, Homo sapiens, UniProt P41145); ligand displacement; radioligand): 0.25 µM
c1ccc(O[C@H]2CCN(Cc3ccc(-c4ccn[nH]4)o3)C2)cc1  IC50 (HTR2A; calcium signal; antagonist): 5.2 µM
Cc1ccc(-c2cc(-c3ccc(-c4cc(-c5ccc(C)cc5)nc(N)n4)cc3)nc(N)n2)cc1  IC50 (PPO3; enzyme activity; inhibitor; absorbance): 37.2 µM
